According to ChEMBL document CHEMBL1147147 (J Med Chem, 2007):
pIC50: −log10 of the molar value.

How the values were obtained:
[1] = Inhibition of botulinum neurotoxin serotype A light chain metalloprotease; parameters: species or system Clostridium botulinum
Procedure, shortened: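 Metalloprotease activity of the BoNT/A light chain was measured by a method described in earlier work. IC50 was derived from concentration-versus-inhibition plots using seven or nine concentrations per inhibitor, averaged from duplicate determinations.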

Clostridium botulinum [2] = experiment: Inhibition of botulinum neurotoxin serotype A light chain metalloprotease at 50 uM
Procedure, shortened: (§1)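 Percent inhibition of BoNT/A light chain metalloprotease activity was measured at a single inhibitor concentration, by a method described in earlier work, in duplicate.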

Clostridium botulinum [3] = experiment: Inhibition of botulinum neurotoxin serotype A light chain metalloprotease at 20 uM; procedure, shortened: as §1

| SMILES | pIC50 [1] | inhibition (Clostridium botulinum [2]) [%] | inhibition (Clostridium botulinum [3]) [%] |
| --- | --- | --- | --- |
| COC(=O)CCC(C)[C@H]1CC[C@H]2[C@@H]3[C@H](OC(C)=O)C[C@@H]4C[C@@H](NCCNc5ccnc6cc(Cl)ccc56)CC[C@]4(C)[C@H]3C[C@H](OC(C)=O)[C@]12C (stereo partly specified) | 4.77 | 80 | – |
| Nc1ccnc2cc(Cl)ccc12 | – | 12 | – |
| COC(=O)CCC(C)[C@H]1CC[C@H]2[C@@H]3[C@H](OC(C)=O)C[C@@H]4C[C@H](N)CC[C@]4(C)[C@H]3C[C@H](OC(C)=O)[C@]12C (stereo partly specified) | – | 13 | – |
| Clc1ccc2c(NCCCN(CCCNc3ccnc4cc(Cl)ccc34)CCCNc3ccnc4cc(Cl)ccc34)ccnc2c1 | 5.49 | – | 67 |
| COC(=O)CCC(C)[C@H]1CC[C@H]2[C@@H]3[C@H](OC(C)=O)C[C@@H]4C[C@H](NCCNc5ccnc6cc(Cl)ccc56)CC[C@]4(C)[C@H]3C[C@H](OC(C)=O)[C@]12C (stereo partly specified) | 5.15 | 90 | – |
| COC(=O)CCC(C)[C@H]1CC[C@H]2[C@@H]3[C@H](OC(C)=O)C[C@@H]4C[C@H](OC(C)=O)CC[C@]4(C)[C@H]3C[C@H](OC(C)=O)[C@]12C (stereo partly specified) | – | 0 | – |
| COC(=O)CCC(C)[C@H]1CC[C@H]2[C@@H]3[C@H](OC(C)=O)C[C@@H]4C[C@H](OCCNc5ccnc6cc(Cl)ccc56)CC[C@]4(C)[C@H]3CC(OC(C)=O)[C@]12C (stereo partly specified) | – | 9 | – |
| COC(=O)CCC(C)[C@H]1CC[C@H]2[C@@H]3[C@H](OC(C)=O)C[C@@H]4C[C@H](OCCNCCNc5ccnc6cc(Cl)ccc56)CC[C@]4(C)[C@H]3CC(OC(C)=O)[C@]12C (stereo partly specified) | – | 62 | – |
